Screening results deposited in PubChem by Johns Hopkins Ion Channel Center.
Most compounds without a hit are left out; they make up all but 3.7% or so of the library.
hERG rescue – shields human hERG channel from block by proarrhythmic agents; CHO-hERG, FluxOR thallium flux, dofetilide IC70 present; activation (rescue from dofetilide block), less the hit threshold, % at 10 µM; 310,000 compounds, 0.51% hits;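 active = activation above the mean of controls blocked by dofetilide plus 5 SD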;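 also: thallium influx through hERG after potassium depolarization seen as dye fluorescence rise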
KCNK3 block – human KCNK3 channel inhibition, primary screen. O14649. CHO-KCNK3 thallium flux, FluxOR fluorescence; hits give low values. B-score at 10 µM. 340,000 compounds, 0.84% hits;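 active = B-score under library mean minus 4 SD, starting fluorescence ratio at most library mean plus 5 SD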;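 also: more negative B-score means stronger inhibition of thallium flux through KCNK3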
Kir21 inh – inhibitors of mouse Kir2.1 inward-rectifier potassium channel; B-score at 10 µM; P35561; HEK293-Kir2.1, FluxOR thallium flux fluorescence; hits give low values; 310,000 compounds, 0.85% hits;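 active = fluorescence ratio B-score at or below minus 3 SD of library scores, with starting-brightness B-score within 2 SD, cut at about -4.2 in these data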;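 also: channel flux triggered by added potassium and thallium sulfate stimulus; B-score of peak minus minimum fluorescence over baseline after thallium stimulus; more negative B-score means stronger Kir2.1 block with less thallium influx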
KCNQ1 inh – human KCNQ1 channel inhibition. P51787. CHO-K1 KCNQ1, FluxOR thallium flux fluorescence; hits give high values. B-score at 10 µM. 310,000 compounds, 1.3% hits. AID 2642;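 active = compounds whose thallium flux B-score, printed positive for inhibition, exceeds three library SD while starting fluorescence stays within three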;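 also: channel opened by potassium depolarization with thallium stimulus after 20 min compound exposure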
Target sequence (P51787 whole entry, looked up): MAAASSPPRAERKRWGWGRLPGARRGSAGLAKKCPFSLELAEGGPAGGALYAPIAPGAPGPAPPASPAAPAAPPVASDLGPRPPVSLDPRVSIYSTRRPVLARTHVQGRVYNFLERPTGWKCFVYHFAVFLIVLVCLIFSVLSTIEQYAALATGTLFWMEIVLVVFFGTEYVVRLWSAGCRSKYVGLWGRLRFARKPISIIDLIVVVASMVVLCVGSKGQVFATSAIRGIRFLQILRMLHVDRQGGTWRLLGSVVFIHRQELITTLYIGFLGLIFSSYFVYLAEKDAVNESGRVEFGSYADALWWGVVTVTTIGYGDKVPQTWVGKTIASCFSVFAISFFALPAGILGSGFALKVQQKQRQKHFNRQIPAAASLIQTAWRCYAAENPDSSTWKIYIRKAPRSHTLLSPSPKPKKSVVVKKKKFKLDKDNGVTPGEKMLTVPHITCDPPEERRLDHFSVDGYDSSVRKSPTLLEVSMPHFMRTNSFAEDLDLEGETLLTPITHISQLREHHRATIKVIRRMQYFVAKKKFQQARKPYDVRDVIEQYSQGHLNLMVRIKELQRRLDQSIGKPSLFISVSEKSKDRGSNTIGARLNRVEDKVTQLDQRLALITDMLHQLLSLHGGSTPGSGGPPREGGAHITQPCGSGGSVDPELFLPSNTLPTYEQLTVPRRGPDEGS
KCNQ1 act – potentiates or activates the human KCNQ1 potassium channel | P51787 | CHO-K1 KCNQ1, thallium flux FluxOR fluorescence; hits give high values | B-score at 10 µM | 310,000 compounds, 0.35% hits | AID 2648;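 active = fluorescence ratio B-score, a plate-corrected score, at least three library SD, with initial intensity B-score within 5 SD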
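Medium – assay buffer, equal DMSO in all wells · Material – CHO-K1 cell line with stable KCNQ1 potassium channel expression · Signal – kinetic FluxOR thallium fluorescence, 10-s 1-Hz baseline, 110-s post-stimulus read · Compound – single concentration per compound, DMSO matched to controls · Schedule – 37 °C overnight plating, 90-min dark dye load, 20-min compound pretreatment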
KCNK9 inh – inhibitors of human KCNK9 two-pore domain potassium channel; HEK293 KCNK9, FluxOR thallium flux fluorescence; hits give low values; B-score at 10 µM; 310,000 compounds, 1.2% hits;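 active = ratio B-score over 3 SD below the library mean, with starting fluorescence within 5 SD of its mean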;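 also: negative B-score means less thallium flux so channel inhibition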
Active calls of the source: *; i = inactive; · = not tested or not shown.

SMILES	hERG rescue	KCNK3 block	Kir21 inh	KCNQ1 inh	KCNQ1 act	KCNK9 inh
O=C(NCC1CCCO1)c1ccccc1NS(=O)(=O)c1ccc(F)cc1 (stereo unspecified)	·	i	·	·	·	·
O=C(CSCC(=O)N1CCN(c2ccccc2)CC1)Nc1nc(-c2ccc(Cl)s2)cs1	-8	i	0.64	i	i	i
Cc1c(Cc2ccccc2)sc(/N=C/c2c(O)ccc3ccccc23)c1C(N)=O	-9	i	-1.4	7*	i	i
COC1=CC(=O)OC(c2ccco2)C1 (stereo unspecified)	·	i	·	·	·	·
CCc1ccc(C(=O)OCC(=O)c2c(N)n(CC(C)C)c(=O)n(C)c2=O)cc1	-23	i	1.8	i	i	i
CN(C)CCCN(C(=O)c1ccc(Br)s1)c1nc2cc3c(cc2s1)OCCO3	-19	i	-7.8*	i	i	i
COc1cccc(OCc2cc(C(=O)NCCc3cccc(C)n3)no2)c1	-6	i	0.22	i	i	i
CCCc1cnc(NCCNCC(O)COc2ccc(Cl)c(Cl)c2)nc1 (stereo unspecified)	-33	i	-6.5*	i	i	i
Cc1nc(CSc2nsc(/C=C/N(C)C)c2C#N)cs1	-9	i	-0.63	i	i	i
CCOC(=O)C1CCCN(C(=S)NC(=O)c2cc(Br)ccc2Cl)C1 (stereo unspecified)	·	i	·	·	·	·
S=C(N/N=C/c1ccc(Cl)cc1)N1CCOCC1	8.6*	i	0	i	i	i
Fc1cc(F)c2nc(N3CCCCC3)sc2c1	5.1*	i	0.01	i	i	i
CCOC(=O)C1=C(O)C(=O)N(c2ccc(S(N)(=O)=O)cc2)C1c1ccc(Br)cc1 (stereo unspecified)	-11	i	0.45	i	i	i
NS(=O)(=O)c1cccc(NC(=O)COC(=O)/C=C/c2nc3ccccc3s2)c1	·	i	·	·	·	·
COc1ccccc1C(=O)n1nc(-c2ccccc2)nc1NCc1ccco1	-14	i	-1.8	i	i	-7.7*
C[C@@H](C(=O)CC(=O)OC(C)(C)C)[C@@H](O)c1c(F)cccc1Cl	-7	i	0.04	i	i	-8*
N#CC1=C(SCC(=O)c2ccc(Cl)cc2)NC2=C(C(=O)CCC2)C1c1ccco1 (stereo unspecified)	-16	i	1.3	i	i	i
CCc1ccccc1NS(=O)(=O)c1cccc2nsnc12	-1	i	-5.4*	i	i	i
CC1CCCC(C)N1C(=O)CSc1ncccn1 (stereo unspecified)	-8	i	-0.33	i	i	i
C[C@H]1CN([C@@H](C)CO)C(=O)c2cc(NC(=O)C3CCCCC3)ccc2O[C@H]1CN(C)S(=O)(=O)c1ccccc1	·	i	·	·	·	·
CN(CCCCOc1ccc(F)cc1)Cc1ccccc1	-3	i	-0.01	i	i	i
CCOc1cc(/C=C2\C(=N)N3N=C(S(C)(=O)=O)SC3=NC2=O)ccc1OCCOc1cccc(OC)c1	-17	i	1.8	i	i	i
CCOC(=O)c1c(NC(=O)C(NCCN(C)C)c2ccccc2)sc2c1CCCC2 (stereo unspecified)	-24	i	-6.2*	i	i	i
O=C(Nc1cccc(F)c1)N1CCCCCC1	0	i	1.1	i	i	i
CN(/N=C/c1cc(Cl)cc(Cl)c1O)C(=S)NC(C)(C)C	-21	i	0	13*	i	i
SMILES	hERG rescue	KCNK3 block	Kir21 inh	KCNQ1 inh	KCNQ1 act	KCNK9 inh
COc1ccc([N+](=O)[O-])cc1NC(=O)CSCc1cc(C)cc(C)c1	-3	i	-8.7*	i	i	i
O=C(CSCc1ccco1)Nc1cc(C(F)(F)F)ccc1N1CCOCC1	-6	i	-1.9	i	i	-6.7*
O=C(CSc1nnc(SCc2cccc3ccccc23)s1)N/N=C/C=C/c1ccccc1[N+](=O)[O-]	-14	i	-0.12	i	i	-7.5*
N#C/C(=C/c1ccc(Sc2nc3ccccc3[nH]2)o1)c1ccccc1F	-18	i	-2.1	17*	i	i
COc1ccc(CCNCC(O)c2ccccc2)cc1 (stereo unspecified)	-12	i	-4.9*	i	i	i
Cc1ccc(C(C[N+](=O)[O-])c2c(-c3ccccc3O)[nH][nH]c2=O)cc1 (stereo unspecified)	-7	i	-9.5*	i	i	i
CSc1ccc(OC2CCN(Cc3ccccc3)CC2)cc1	-17	i	-20*	i	i	i
O=C(Nc1ccc2c(c1)OCO2)C1CCCN1C(=O)Nc1ccccc1F (stereo unspecified)	5.6*	i	0.98	i	i	i
C[C@H](CO)N1C[C@H](C)[C@@H](CN(C)C)Oc2c(NS(=O)(=O)c3cn(C)cn3)cccc2C1=O	·	i	·	·	·	·
CCC(=O)Nc1cc(-c2nn3c(C)nnc3s2)ccc1C	-4	i	-0.21	i	8*	i
Cc1ccc(NC(=O)c2cc3cc(OC(F)(F)F)ccc3[nH]2)cc1	-3	·	0.15	6*	i	i
CN(C)CCCNc1nc2sc3c(c2c(=O)n1CCc1ccccc1)CCCCC3	-14	i	-5.4*	i	i	i
CN(C)CCOC(C1CCCCC1)C1CCCCC1	-8	i	-4.6*	i	i	i
CCOC(=O)CN1C(c2ccc(O)cc2)Nc2ccc(Br)cc2C1c1ccccc1 (stereo unspecified)	-7	i	0.02	i	i	-7.5*
CC1CCN(CCOCCOc2ccc(Cl)cc2Br)CC1	-9	i	-2.8	6*	i	i
CCOc1ccc(/C=C2\SC(=S)NC2=O)cc1OC	-12	i	1.2	i	i	i
COc1ccc(Nc2nc(Cl)c(C=O)s2)cc1	-19	i	-0.28	i	i	i
O=c1c2c3c(sc2[nH]c(=S)n1Cc1ccco1)CCC3	11*	i	-0.05	i	15*	i
Cc1ccc2[nH]c(CNC(=O)C3CCCCC3)cc2c1	-4	i	1.4	i	i	i
CSCCC(NC(=O)c1ccccc1)C(=O)OCC(=O)NCc1ccco1 (stereo unspecified)	·	i	·	·	·	·
O=C(NCc1ccc(F)cc1)c1ccc(N2CCc3ccccc32)c([N+](=O)[O-])c1	-10	i	-5.4*	i	i	i
